The results in this text go back to ChEMBL document CHEMBL1127859, “Selective inhibition of trypanosomal glyceraldehyde-3-phosphate dehydrogenase by protein structure-based design: toward new drugs for the treatment of sleeping sickness” (J Med Chem, 1994).

Experiment [1] in a line: Tested for the inhibitory activity against Glycosomal glyceraldehyde 3-phosphate dehydrogenase (gGAPDH) of Trypanosoma brucei. The method in brief: (§1)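 Recombinant glycosomal GAPDH overexpressed in E. coli and purified. Started with enzyme. Initial rates compared with a 5% DMSO control; NADH absorbance interference checked without enzyme. IC50 from ≥5 concentrations giving 5–80% inhibition.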

For experiment [2], the target named is Glyceraldehyde-3-phosphate dehydrogenase (Homo sapiens, UniProt P04406). As to the kind of experiment: Tested for the inhibitory activity against Glycosomal glyceraldehyde 3-phosphate dehydrogenase (gGAPDH) of human erythrocyte.
The nature of experiment [3]: Tested for the inhibitory activity against Glycosomal glyceraldehyde 3-phosphate dehydrogenase (gGAPDH) of Leishmania mexicana. A digest of the protocol:
as §1

Experiment [4] is described as follows: Tested for the inhibitory activity against Glycosomal glyceraldehyd 3-phosphate dehydrogenase (gGAPDH) of Trypanosoma brucei. A digest of the protocol:
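Recombinant T. brucei gGAPDH expressed in E. coli. Reaction started with enzyme; NADH absorbance read. Activity from initial rates versus a DMSO-only control. IC50 from at least five inhibitor concentrations giving 5–80% inhibition.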

As a reminder, the IC50 is the concentration needed to halve the response being measured. Low values mean higher potency, high ones lower potency.

Bounds are passed on as bounds.

Chain of Glyceraldehyde-3-phosphate dehydrogenase (P04406 whole entry): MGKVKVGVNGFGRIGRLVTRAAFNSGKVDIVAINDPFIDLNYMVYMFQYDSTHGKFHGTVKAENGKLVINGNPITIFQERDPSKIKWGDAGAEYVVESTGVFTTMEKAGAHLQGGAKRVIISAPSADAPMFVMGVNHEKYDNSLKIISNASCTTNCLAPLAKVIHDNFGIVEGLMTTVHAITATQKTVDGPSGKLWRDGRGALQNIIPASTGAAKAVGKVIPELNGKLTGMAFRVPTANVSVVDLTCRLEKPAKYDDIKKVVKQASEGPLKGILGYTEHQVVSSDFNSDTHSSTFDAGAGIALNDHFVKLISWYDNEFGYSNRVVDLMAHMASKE

Turning to `Nc1ncnc2c1nc(-c1ccccc1)n2[C@@H]1O[C@H](CO)[C@@H](O)[C@H]1O`, the half-inhibitory concentration (IC50) in experiment [1] and in experiment [2] was 10 mM throughout.

As to `Nc1ncnc2c1ncn2[C@@H]1O[C@H](CO)[C@@H](O)[C@H]1NC(=O)c1ccccc1`, the IC50 in experiment [1] was 6 mM; in experiment [3] it was 3.3 mM; in experiment [2] it was above 10 mM.

As to `Nc1ncnc2c1ncn2[C@@H]1O[C@H](CO)[C@@H](O)[C@H]1NC(=O)c1cccs1`, the IC50 in experiment [1] was 5 mM; in experiment [3], 2.4 mM; in experiment [2], above 10 mM.

Turning to `COc1cccc(C(=O)N[C@@H]2[C@H](O)[C@@H](CO)O[C@H]2n2cnc3c(N)ncnc32)c1`, the results for the concentration for half-maximal inhibition (IC50) in experiment [1], in experiment [3] and in experiment [2] were 2.2 mM, 0.3 mM and above 10 mM, respectively.

Take `Nc1ncnc2c1nc(-c1cccs1)n2[C@@H]1O[C@H](CO)C(O)[C@H]1O` (single isomer, unassigned): the figures for the IC50 in experiment [4], in experiment [3] and in experiment [2] were 0.6 mM, 0.5 mM and 1.3 mM, respectively.

On to `Cc1nc(N)c2ncn([C@@H]3O[C@H](CO)[C@@H](O)[C@H]3O)c2n1` [2-METHYLADENOSINE], for which the results for the half-maximal inhibitory concentration (IC50) in experiment [1], in experiment [3] and in experiment [2] were 8 mM, 6 mM and above 10 mM, respectively.

As for `Nc1ncnc2c1ncn2[C@@H]1O[C@H](CO)[C@@H](O)[C@H]1O` [ADENOSINE], the values for the half-inhibitory concentration (IC50) in experiment [1], in experiment [3] and in experiment [2] were 100 mM, 50 mM and 35 mM, respectively.
